Assay outcomes deposited in PubChem BioAssay by several laboratories.
This is a sample that favours compounds with a hit; in the whole collection about 1.8% have one here.
procasp7 counter = procaspase-7 activators, primary screen, counter-screen for procaspase-3 activator project, biochemical, absorbance, HTS, human | recombinant procaspase-7, Ac-DEVD-pNA absorbance 405 nm; D23A/D198A/D206A triple mutant, cannot self-cleave; scale: DMSO 0, 5 µM enzyme 100 | activation, % at 8.5 µM | 330,000 tested, 0.093% active | AID 463210, 2010;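 active = percent activation above the screen-wide mean plus 3 SD, cut at about 25% in these data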
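buffer or medium = Zinc-free HEPES/NaCl buffer, pH 7.4 | material = Procaspase-7 triple mutant (PC-7 D3A) | input = 2 µM procaspase-7 mutant as dispensed | signal = Epi-absorbance of released pNA at 405 nm, two timepoints | timing = 1 h preincubation, 2 h reaction | replicates = singlicate compound testing | evaluation = % activation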
GSTO1 inh = inhibitors of recombinant GSTO1, primary screen, counter-screen for RBBP9 inhibitor project, biochemical, fluorescence polarization. Glutathione S-transferase omega-1 (Homo sapiens), P78417. 300,000 tested, 1.1% active. activity-based probe fluorescence polarization. inhibition, % at 5.96 µM. AID 1974, 2009;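 active = inhibition above the campaign mean inhibition plus 3 SD, cut at about 35% in these data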
EBNA-1 inhibitor = EBNA-1 DNA-binding inhibitors, primary screen, biochemical, fluorescence polarization; inhibition, % at 14.8 µM; 300,000 tested, 0.34% active; in the data active = inhibition above about 28%
Apaf1 inhib = inhibitors of human Apaf-1 apoptosome, primary screen, biochemical, DEVD-Rh110 fluorescence, uHTS. Apoptotic protease-activating factor 1 (Homo sapiens), O14727. reconstituted apoptosome caspase-3 activity. inhibition, % at 20 µM. 330,000 tested, 0.71% active. AID 489030, 2010; active = inhibition of at least 40% at 20 µM
Target sequence (O14727 whole entry, looked up): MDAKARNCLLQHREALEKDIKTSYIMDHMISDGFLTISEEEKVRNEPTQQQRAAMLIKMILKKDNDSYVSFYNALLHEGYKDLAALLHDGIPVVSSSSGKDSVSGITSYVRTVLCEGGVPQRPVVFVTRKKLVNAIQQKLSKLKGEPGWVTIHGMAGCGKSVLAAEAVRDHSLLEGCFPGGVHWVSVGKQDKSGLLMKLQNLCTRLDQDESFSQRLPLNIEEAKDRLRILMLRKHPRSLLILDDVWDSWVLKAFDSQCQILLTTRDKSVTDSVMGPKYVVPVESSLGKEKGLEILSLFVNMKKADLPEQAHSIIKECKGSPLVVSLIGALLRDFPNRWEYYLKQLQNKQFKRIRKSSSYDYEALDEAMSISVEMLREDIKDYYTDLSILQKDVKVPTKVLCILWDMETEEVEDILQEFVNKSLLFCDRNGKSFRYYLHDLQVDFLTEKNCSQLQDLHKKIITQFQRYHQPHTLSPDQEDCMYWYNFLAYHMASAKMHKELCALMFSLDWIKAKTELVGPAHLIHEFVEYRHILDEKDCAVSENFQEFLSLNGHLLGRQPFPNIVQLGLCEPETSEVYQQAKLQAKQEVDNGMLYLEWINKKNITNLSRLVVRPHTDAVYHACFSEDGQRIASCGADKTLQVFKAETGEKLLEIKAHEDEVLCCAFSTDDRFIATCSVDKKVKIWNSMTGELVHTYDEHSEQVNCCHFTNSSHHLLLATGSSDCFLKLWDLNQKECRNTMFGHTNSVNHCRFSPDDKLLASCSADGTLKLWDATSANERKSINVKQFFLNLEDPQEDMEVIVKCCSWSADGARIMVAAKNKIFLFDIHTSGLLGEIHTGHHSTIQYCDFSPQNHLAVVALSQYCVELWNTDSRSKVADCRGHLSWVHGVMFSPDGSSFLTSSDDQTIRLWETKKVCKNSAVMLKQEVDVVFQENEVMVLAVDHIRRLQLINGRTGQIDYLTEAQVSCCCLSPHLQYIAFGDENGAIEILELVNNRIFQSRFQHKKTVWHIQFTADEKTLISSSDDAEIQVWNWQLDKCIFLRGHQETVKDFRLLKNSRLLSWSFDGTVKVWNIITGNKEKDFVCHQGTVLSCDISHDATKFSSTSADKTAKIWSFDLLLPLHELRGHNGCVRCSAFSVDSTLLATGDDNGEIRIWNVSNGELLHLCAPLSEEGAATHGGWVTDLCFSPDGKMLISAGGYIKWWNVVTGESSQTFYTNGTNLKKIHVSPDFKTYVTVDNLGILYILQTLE
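Material: cell-free apoptosome with Apaf-1, procaspase-3 and caspase-9; Buffer or medium: Hepes pH 7.5 with detergent and BSA; Reagent: cytochrome c trigger plus (Z-DEVD)2-Rh110 caspase-3 substrate; Times: compound with Apaf-1, dATP, procaspase-3 30 min, then 50 min reaction, room temperature; Technique: Rh110 fluorescence intensity.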
procasp3 activ = activators of human procaspase-3 D3A mutant, primary screen, biochemical, absorbance, PC-3 D3A mutant, single concentration; recombinant procaspase-3 D3A, Ac-DEVD-pNA absorbance 405 nm; activation, % at 8.5 µM; 330,000 tested, 0.11% active; AID 463141, 2010;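 active = activation above the mean of all tested compounds plus 3 SD, cut at about 21% in these data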
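Assay system: Autoprocessing-dead procaspase-3 D3A mutant enzyme; also added: Ac-DEVD-pNA; doses: one concentration, 8.5 µM nominal, 0.8% DMSO; times: 1 h compound preincubation, 2 h substrate hydrolysis at 25 °C; technique: 405 nm absorbance of p-nitroaniline, reads at 0 and 120 min; measure: % activation between DMSO and enzyme-spiked controls; repeats: single replicate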
ZTA counter = blocks Epstein-Barr virus ZTA, an EBNA-1 counter-screen; ZTA-DNA binding, fluorescence polarization; inhibition, % at 11 µM; AID 2234; 320,000 tested, 0.15% active; in the data active = inhibition above about 33%
Each line names hits and unclear results; the compound was inactive in the other large screens.

COc1ccc(S(=O)(=O)N2CCN(c3ccc4nnc(-c5ccccc5)n4n3)CC2)cc1	Apaf1 inhib 64.9
CC(=O)N1CCN(C(=O)COc2ccc3oc4c(c3c2)CCCC4)CC1	none
C#CCOCCOCCOCCNc1nc(N2CCN(C(=O)CCCCCCCCCCNC(=O)[C@H](CCCCN)n3cc(C[C@@H](C)CC)nn3)CC2)nc(N2CCN(C(=O)CCCCCCCCCCNC(=O)[C@H](CCCN=C(N)N)n3cc(C[C@@H](C)CC)nn3)CC2)n1	Apaf1 inhib 55, ZTA counter 70
COCCN1C(=S)N[C@@H](c2cccc(F)c2)C(C(=O)OC)=C1C	Apaf1 inhib 57.4
COc1ccc(S(=O)(=O)C(C#N)c2nc3ccccc3nc2N2CCCCC2)cc1 (configuration not stated)	none
COc1ccc(CNC(=S)Nc2cccc(OC)c2)cc1	none
CCC1Nc2ncnc(N3CCCCC3)c2N(Cc2ccc(OC)cc2)C1=O (configuration not stated)	none (no result: GSTO1 inh, EBNA-1 inhibitor, ZTA counter)
CCC(CO)Oc1cc(NCc2cc(C)cc(C)c2)c2ncn(C(C)C)c2c1 (configuration not stated)	none (no result: GSTO1 inh, EBNA-1 inhibitor, ZTA counter)
Cc1ccc(NC(=O)CSc2ccccc2)cc1S(=O)(=O)N1CCCCC1	none (no result: GSTO1 inh, EBNA-1 inhibitor)
c1cc2c3c(cccc3c1)C(N1CCCCC1)=N2	Apaf1 inhib 90.9
CN(C)c1ccc(NC(=O)CSc2nnc(-c3ccco3)c(-c3ccco3)n2)cc1	none
CNC(=O)c1ccc(NC(=O)C2CCN(c3ncnc4sc(C)c(C)c34)CC2)cc1	none
COC(=O)CCC(=O)OC1(C)C(=O)C=C2C=C(C3CC3)N(C3CCCCC3)C=C2C1=O (configuration not stated)	Apaf1 inhib 62
COc1ccc(OC)c(NC(=O)c2cc3n(n2)C(C(F)(F)F)CC(c2ccc4c(c2)OCO4)N3)c1 (configuration not stated)	none
O=C(CCCCCNC(=O)c1ccccc1)N=Nc1c(O)[nH]c2c(Br)cc(Br)cc12	GSTO1 inh 56.8
CC(=O)N(C)C1=C(N2CCOCC2)C(=O)c2ccccc2C1=O	GSTO1 inh 59.3, Apaf1 inhib 64.8
C#CCOCCOCCOCCNc1nc(N2CCN(C(=O)CCCCCCCCCCNC(=O)[C@H](CO)n3cc(CCCCCN)nn3)CC2)nc(N2CCN(C(=O)CCCCCCCCCCNC(=O)[C@H](CCCN=C(N)N)n3cc(C[C@@H](C)CC)nn3)CC2)n1	Apaf1 inhib 61, ZTA counter 105
C#CCOCCOCCOCCNc1nc(N2CCN(C(=O)[C@H](Cc3ccc(O)cc3)n3cc([C@@H](N)C(C)CC)nn3)CC2)nc(N2CCN(C(=O)[C@H](Cc3cc4ccccc4[nH]3)n3cc([C@@H](N)Cc4ccc(O)cc4)nn3)CC2)n1 (some centres not stated)	Apaf1 inhib 55.6
NC(=S)N/N=C/c1cccc(/C=N/NC(N)=S)c1	none
COc1cc(S(=O)(=O)Nc2ccc3c(c2)C(=O)N(C)C3=O)ccc1NC(C)=O	none (no result: GSTO1 inh, EBNA-1 inhibitor, ZTA counter)
COc1ccc(CN=Cc2c(O)[nH]c3ccccc23)cc1	none
COc1ccc(-c2cc(-c3ccccc3)nc(N3CCCC3)n2)cc1OC	procasp7 counter 27
Cc1ccc(NC(=O)Cc2nc(-c3c[nH]c(C(=O)N4CCCC4)c3)cs2)c(C)c1	none (no result: GSTO1 inh, EBNA-1 inhibitor)
COc1ccc2cc(/C=N/NC(=O)c3c(Cl)cnn3C)c(Cl)nc2c1	none
COc1ccc(/C(C)=N/Nc2nc(C)cc(-c3ccccc3)n2)cc1	none
COC(=O)C(N)Cc1ccc(O)cc1 (configuration not stated)	none
CC1=C(C)/C(=N\OS(=O)(=O)c2ccccc2)C=CC1=O	GSTO1 inh 35
COC(=O)CCC(=O)OC1(C)C(=O)C=C2C=C(C3CC3)N(Cc3ccccc3)C=C2C1=O (configuration not stated)	Apaf1 inhib 42
O=C(c1ccccc1)c1coc2ccc(O)c(Cl)c12	none
COC(=O)c1c(NC(=O)CN2CCN(c3ccccc3Cl)CC2)sc(C)c1C	GSTO1 inh 37
COc1ccccc1CNS(=O)(=O)c1ccc(-c2cc(C)no2)cc1	Apaf1 inhib 45
CCN(CC)C(=O)[C@H]1C[C@H](CC(=O)NCCCN(C)C)C(=O)N2CCc3c([nH]c4cc(-c5ccco5)ccc34)[C@]12C	none (no result: GSTO1 inh, EBNA-1 inhibitor, ZTA counter)
CCOC(=O)c1c(NC(=O)c2cccs2)sc(C(=O)N(C)C)c1C	none
COC(=O)CCC(=O)OC1(C)C(=O)C=C2C=C(C3CC3)N(CC(C)C)C=C2C1=O (configuration not stated)	Apaf1 inhib 53 (no result: procasp7 counter, GSTO1 inh, EBNA-1 inhibitor, procasp3 activ, ZTA counter)
Cc1ccc(NS(=O)(=O)c2ccc3c(c2)oc(=O)n3C)cc1C	GSTO1 inh 36.8
Brc1ccc(C=Nc2ccc(Nc3ccccc3)cc2)s1	GSTO1 inh 37.1 (no result: Apaf1 inhib)
CN(C(=O)COC(=O)c1cc(S(=O)(=O)N2CCOCC2)c(Cl)cc1Cl)C1CCS(=O)(=O)C1 (configuration not stated)	GSTO1 inh 54
CCOc1ccc(NS(=O)(=O)c2ccc3c(c2)oc(=O)n3C)cc1	GSTO1 inh 36.0
C#CCOCCOCCOCCNc1nc(N2CCN(C(=O)CCCCCCCCCCNC(=O)[C@H]([C@@H](C)CC)n3cc(CCCCN=C(N)N)nn3)CC2)nc(N2CCN(C(=O)CCCCCCCCCCNC(=O)[C@H](CCCN=C(N)N)n3cc(C[C@@H](C)CC)nn3)CC2)n1	Apaf1 inhib 46, ZTA counter 137
COc1ccc2nc(NC(=O)c3ccccc3O)sc2c1	none
Oc1ccc(C2C[C@H]3CC[C@@H]2C3)cc1O (some centres not stated)	GSTO1 inh 42.4
CC(=O)NCC(=O)OCN1C(=O)c2ccccc2C1=O	GSTO1 inh 36.0
COc1ccc(/C=C2/Sc3ccc(C(=O)NCCN4CCCCCC4)cc3NC2=O)cc1	Apaf1 inhib 49.0
CCOc1cc(CNc2cccc3ccccc23)cc(Br)c1OCC(=O)NC(C)(C)C	none
